# Bioassay records: PubChem BioAssay, several laboratories
# The list is not random: actives were taken first. Their share in the collection is about 3.1%.
# aDG glyco act – activators of alpha-DG glycosylation, primary screen, uHTS, Pro5-aDG cells, AlphaScreen; alpha-DG glycosylation AlphaScreen (IIH6); 0% Pro5, 100% B10-LARGE cell signal; activation, % at 10 µM; actives 0.22% (n = 360,000); AID 624168, 2012;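 active = activation of at least 8% versus controls, or a plate z-score of at least 8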;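 also: Pro5 are CHO cells carrying HIG-tagged alpha-DG that lacks glycosylation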
# MPTP block – mitochondrial permeability transition pore inhibitors, primary screen, biochemical, isolated mouse mitochondria, absorbance | inhibition, % at 10 µM | Ca2+ swelling absorbance, 30 min | actives 1.4% (n = 360,000);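 active = inhibition of 50% or more, scaled per plate between neutral and stimulator controls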;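 also: 0% = DMSO wells given calcium and 100% = 1 mM EGTA wells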
# ADAM17 inh – ADAM17 inhibitors, primary screen, biochemical, QFRET; Disintegrin and metalloproteinase domain-containing protein 17 (Homo sapiens), P78536; recombinant ADAM17, EDANS/DABCYL FRET peptide cleavage; inhibition, % at 6.95 µM; actives 0.83% (n = 370,000); AID 720648, 2013;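 active = inhibition above the mean of compounds lying between control limits plus 3 SD, set per campaign, cut at about 8.5% in these data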;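 also: 0% = DMSO-only wells as the low control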
# Hep lipid drop – inhibitors of hepatocyte lipid droplet formation, primary screen, imaging, high-throughput imaging, BODIPY stain; inhibition, % at 6.5 µM; AID 1656, 2009; AML12 mouse hepatocytes, oleate lipid droplets; actives 0.4% (n = 240,000);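 active = lipid droplet intensity inhibited by at least 50%, with more than 500 cells counted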
#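 Material – AML12 mouse liver cells · Also added – oleate loading, 100 µM · Compound dosing – 6.5 µM single-point dosing · Times – overnight treatment with compound plus oleate · Measured by – fluorescence imaging, 20x objective, two fields per well · Read-out – percent inhibition of filter-corrected integrated lipid droplet intensity per well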
# ADAM10 inh – human ADAM10 inhibitors, primary screen, biochemical, QFRET, HTS; Disintegrin and metalloproteinase domain-containing protein 10 (Homo sapiens), O14672; AID 720582, 2013; actives 0.62% (n = 370,000); recombinant ADAM10, EDANS/DABCYL FRET peptide cleavage, 3 h; inhibition, % at 7 µM;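 active = inhibition above a per-campaign cutoff equal to the mean of compounds falling between control-based bounds plus 3 SD, cut at about 20% in these data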;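 also: 0% = DMSO wells while the 100% control is not disclosed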
# Target sequence (O14672 214-748 limits assumed): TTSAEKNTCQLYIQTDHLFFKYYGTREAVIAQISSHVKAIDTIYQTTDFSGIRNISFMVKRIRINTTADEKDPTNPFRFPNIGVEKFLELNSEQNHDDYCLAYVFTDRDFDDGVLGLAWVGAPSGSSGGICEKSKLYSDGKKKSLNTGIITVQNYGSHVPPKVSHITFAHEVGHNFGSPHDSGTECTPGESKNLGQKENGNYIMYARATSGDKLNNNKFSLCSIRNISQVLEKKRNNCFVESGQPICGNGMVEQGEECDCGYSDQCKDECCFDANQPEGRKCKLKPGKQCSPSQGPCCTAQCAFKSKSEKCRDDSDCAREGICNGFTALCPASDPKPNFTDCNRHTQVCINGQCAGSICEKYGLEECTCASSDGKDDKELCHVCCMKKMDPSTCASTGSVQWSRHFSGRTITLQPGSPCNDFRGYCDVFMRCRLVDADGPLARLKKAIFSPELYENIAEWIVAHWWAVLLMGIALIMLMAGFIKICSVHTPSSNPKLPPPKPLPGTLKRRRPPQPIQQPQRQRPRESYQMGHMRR
# V-ATPase pH – regulators of yeast V-ATPase proton pumping, primary screen, pHLuorin cytosolic pH fluorescence | actives 0.37% (n = 350,000) | response, % at 10 µM | S. cerevisiae; in the data active = response mostly above about 7.3%, no sharp cut-off; inactive = mostly below about 5.4%; also: actives read high
# MPTP counter – fluorescence retest of MPTP screen hits in isolated mitochondria, single concentration; shares compounds with MPTP block; membrane potential, Rhodamine 123 fluorescence; inhibition, % at 10 µM; actives 78% (n = 5,000); AID 624504, 2012; in the data active = inhibition above about 22%;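 also: 0% = DMSO vehicle and 100% = positive control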
# MPTP swell DR – mitochondrial permeability transition pore inhibitors, dose response, biochemical, absorbance, uHTS hits; isolated mitochondria swelling; shares compounds with MPTP block; AID 651561, 2012; IC50, µM; actives 58% (n = 780); in the data active = IC50 below about 20 µM
# MPTP cs DR – fluorescent counter-screen in isolated mitochondria, dose response, counter-screen for MPTP inhibitor project, biochemical, fluorescence, uHTS hits. shares compounds with MPTP block. isolated mitochondria counterscreen, fluorescence read-out. IC50, µM. actives 49% (n = 780); in the data active = IC50 below about 80 µM
# * hit, by the source's call; i = inactive; . = no result given; + = active, no number.
SMILES,aDG glyco act,MPTP block,ADAM17 inh,Hep lipid drop,ADAM10 inh,V-ATPase pH,MPTP counter,others
CC(=O)N(\C=C/C=C/C=C1\Sc2ccccc2C1=O)c1ccccc1,0.1,61.8*,0.6,5.9,-1.1,-0.4,62.4*,
COc1cc(NC(=O)C2CCCN(S(=O)(=O)c3ccc(C)cc3)C2)cc(OC)c1 (stereo unspecified),.,.,4.0,.,6.0,.,.,
O=c1[nH]c2cc3c(cc2cc1C(c1nnnn1C1CCCCC1)N1CCSCC1)OCCO3 (stereo unspecified),0.1,62.9*,-145.5,-1.1,-376.7,1.4,-1.9,
COc1ccccc1NS(=O)(=O)c1cc(NC(=O)CCC(=O)c2cccs2)ccc1Cl,0.4,7.4,4.3,-5.3,11.0,-6.5,.,
N#Cc1ccc(NC(=O)Nc2cccc(C#N)c2)cc1,0.8,72.0*,-2.2,2.4,11.4,-1.4,100.0*,
CCn1ccnc1CN(C)Cc1cn(-c2ccc(C)cc2)nc1-c1cccc(C)c1,0.4,50.9*,3.8,-9.3,11.4,4.6,-8.7,MPTP swell DR=>100;MPTP cs DR=45.8*
CCCCN1CC[C@@H](C)Oc2cc(Br)ccc2S1(=O)=O,.,.,-7.3,.,-7.2,.,.,
S=C(NCc1ccccc1)Nc1ccc(Oc2ccccc2)cc1,-0.1,85.5*,3.1,-14.8,9.7,1.6,87.0*,
O=C(Nc1ccc(Cl)c(Cl)c1)Nc1nc(-c2ccccc2)cs1,0.1,73.5*,-0.5,2.0,1.8,0.5,73.3*,
N#CCC[C@H]1CC[C@]2(CCCN(Cc3ccccc3)C2)O1,.,.,-4.4,.,-6.3,.,.,
O=[N+]([O-])c1ccc(S(=O)(=O)Nc2ccncc2)cc1,-0.1,0.0,-0.9,7.1,6.9,-0.4,.,
O=C(CSc1nc(-c2ccc(Cl)cc2)cs1)Nc1cccc([N+](=O)[O-])c1,0.9,84.5*,7.8,34.5,8.1,-0.1,79.9*,
COC(=O)[C@H](C(C)C)N(CCc1cn(Cc2ccccc2)nn1)S(=O)(=O)c1ccccc1Br,.,.,5.7,.,8.0,.,.,
O=C(COc1ccc(-n2ccnc2)cc1)Nc1cccc(Cl)c1,0.2,88.6*,-0.6,18.7,4.0,-0.3,57.1*,
Cc1ccc(NC(=O)N(Cc2ccco2)C(C)c2ccco2)cc1C (stereo unspecified),0.3,0.7,-1.5,.,4.6,1.3,.,
CCCCNC(=O)O[C@H]1CC[C@@]23CCCN2C(=O)CCC[C@H]3[C@H]1CCC,.,.,-8.3,.,-2.2,.,.,
Cc1ccc(C)c(OCC(O)CN2CCC(CN3C(=O)c4cccc5cccc(c45)C3=O)CC2)c1 (stereo unspecified),0.9,100.5*,-27.3,-147.3,-99.5,0.9,91.6*,
CCC(Oc1ccccc1)C(=O)Nc1nnc(S(=O)(=O)N2CCCC2)s1 (stereo unspecified),-0.2,85.0*,-1.6,-6.8,-7.0,-1.2,20.4*,
Cn1c2ccccc2c(=O)c2c(=O)n(C3CCCCCC3)c(C3CCCCC3)nc21,0.9,87.9*,5.6,1.1,-11.8,0.1,4.5,
Cc1ccc(CSc2nccc(-c3c(C)nc4ccccn34)n2)cc1,0.8,60.8*,-10.4,-47.4,-24.1,7.5,13.5,MPTP swell DR=i;MPTP cs DR=>80
CC(Nc1ncnc2sccc12)c1ccccc1 (stereo unspecified),2.2*,84.2*,0.6,-42.4,2.8,3.3,80.2*,
Cc1cc(C)c(-c2csc(Cc3nc(-c4cc5ccccc5oc4=O)cs3)n2)cc1C,0.2,53.1*,-14.1,-30.9,-47.6,-0.5,9.7,MPTP swell DR=6.29*;MPTP cs DR=7.84*
CCCCn1c(=N)n(CC(=O)c2ccco2)c2ccccc21,0.3,0.4,-2.3,.,1.6,-1.9,.,
Cc1cccc(CCNC(=O)c2ccc3c(c2)ncn3C2CCCCC2)c1,.,.,0.0,.,6.8,.,.,
COc1cccc(CNC(=O)c2cc3c(C)nc4ccccc4c3o2)c1,0.5,59.9*,0.4,.,-17.8,-3.1,33.6*,
SMILES,aDG glyco act,MPTP block,ADAM17 inh,Hep lipid drop,ADAM10 inh,V-ATPase pH,MPTP counter,others
Cc1ccccc1CNC(=O)C1CCCN(c2ncccn2)C1 (stereo unspecified),.,.,-6.7,.,-21.3,.,.,
COc1ccc(NC(=O)CN(C)C(=O)c2ccc(S(=O)(=O)N3CCOCC3)cc2)cc1,-0.1,1.1,-2.5,.,-1.8,-0.4,.,
O=C(Nc1ccc(C(F)(F)F)cc1)c1ccc2nc[nH]c2c1,0.0,79.5*,0.7,-0.3,2.4,-2.4,92.7*,
Cc1cccc(Nc2nnc(SCC(=O)c3c(N)n(C4CC4)c(=O)[nH]c3=O)s2)c1,-0.2,1.8,0.3,.,-4.0,2.3,.,
O=c1cc(C(F)(F)F)nc(SCc2cccc3ccccc23)[nH]1,0.1,78.1*,7.0,21.8,10.9,5.0,85.0*,
CCS(=O)(=O)Nc1ccc2c(c1)C(=O)N(C)[C@@H]1CC[C@H](CC(=O)N3CCCCC3)O[C@H]1CO2,.,.,0.1,.,2.0,.,.,
CCn1c(SCC(=O)Nc2ccc(S(=O)(=O)Nc3cc(C)nc(C)n3)cc2)nc2sc(C)c(C)c2c1=O,.,.,1.5,.,-2.6,.,.,
COc1cccc(CN(C)C(=O)c2cc(COc3ccc4ncccc4c3)on2)c1,12.8*,97.4*,-0.3,8.3,2.6,-0.1,96.8*,
O=C(Nc1ccc(Cl)cc1)OCCn1nnnc1C(c1ccccc1Cl)N1CCOCC1 (stereo unspecified),0.1,72.4*,2.4,.,16.2,-2.4,85.2*,
COc1ccc(S[C@]2(C(=O)N3CCCC3)CC(=O)N(C(=O)C3CC3)[C@@H]2c2ccc(OC)cc2)cc1,.,.,1.2,.,4.8,.,.,
COc1ccc(-c2nc3c4c(ncn3n2)-c2ccccc2CC42CCCC2)cc1,0.1,78.1*,-2.2,-8.6,-0.9,-1.6,1.2,MPTP swell DR=>100;MPTP cs DR=>80
O=C(Cc1ccc(S(=O)(=O)N2CCCCC2)s1)Nc1cccc2ccccc12,0.1,+,-1.3,4.9,-3.5,-2.2,3.9,MPTP swell DR=>100;MPTP cs DR=>80
O=C(Nc1ccc(N2CCCC2)c(Cl)c1)c1ccc([N+](=O)[O-])cc1,-0.1,76.4*,1.9,-10.2,9.5,-4.7,75.6*,
Cc1ccc(C(=O)C2CCN(CC(=O)N3CCOCC3)CC2)cc1,.,.,-0.3,.,1.3,.,.,
